Reference: ChEMBL document CHEMBL1123918, “Thromboxane synthetase inhibitors and antihypertensive agents. 4. N-[(1H-imidazol-1-yl)alkyl] derivatives of quinazoline-2,4(1H,3H)-diones, quinazolin-4(3H)-ones, and 1,2,3-benzotriazin-4(3H)-ones” (J Med Chem, 1987)
Active and inactive are the calls of the source.

Key:
[1] = target: T1, Thromboxane-A synthase (Rattus norvegicus) (UniProt P49430); assay: Tested for antihypertensive activity in spontaneously hypertensive rats at 100 mg/kg peroral dosage for 2 days; A means active; format: functional, organism-based; set-up: dose 100 mg/kg
T1 sequence (whole entry): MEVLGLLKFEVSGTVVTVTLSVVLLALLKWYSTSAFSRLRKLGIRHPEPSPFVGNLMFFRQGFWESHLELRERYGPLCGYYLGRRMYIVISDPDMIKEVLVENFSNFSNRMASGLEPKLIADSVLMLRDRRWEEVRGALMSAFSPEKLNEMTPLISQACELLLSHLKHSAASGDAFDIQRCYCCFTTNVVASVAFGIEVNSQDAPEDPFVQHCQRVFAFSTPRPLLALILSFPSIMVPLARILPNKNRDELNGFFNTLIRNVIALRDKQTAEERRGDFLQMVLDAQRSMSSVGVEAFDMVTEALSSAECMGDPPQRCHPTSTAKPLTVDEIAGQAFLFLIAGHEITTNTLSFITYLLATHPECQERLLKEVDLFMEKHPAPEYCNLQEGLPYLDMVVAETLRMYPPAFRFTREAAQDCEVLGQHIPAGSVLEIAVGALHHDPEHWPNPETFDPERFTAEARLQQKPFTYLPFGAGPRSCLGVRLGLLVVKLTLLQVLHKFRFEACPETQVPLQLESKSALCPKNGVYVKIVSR
How it was run: (§1)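 Male 16-week-old Okamoto SHR (mean arterial pressure about 170 mmHg) gavaged with compound suspended in 2% preboiled starch (50 mg/mL) at 100 mg/kg or less, with 0.9% NaCl load 25 mL/kg; identical second dose without saline 24 h later. Mean arterial pressure measured 28 h after first dose; one to three rats per compound.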

Thromboxane-A synthase = target: T2, Thromboxane-A synthase (Rattus norvegicus, UniProt P49430); assay: Tested for inhibition of thromboxane synthetase from spontaneously hypertensive rats
T2 sequence (P49430 whole entry): T1 sequence (whole entry)
How it was run: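 Washed SHR platelets in oxygenated Krebs phosphate buffer pH 7.4 (4.5-6.0 X 10^4 platelets/µL) incubated with vehicle or drug 10 min at 37 °C; stopped with ice and citric acid. TXB2 measured by direct RIA. Percent inhibition is relative to vehicle controls after background subtraction. IC50 is read from a plot of inhibition vs log concentration.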

[2] = target: T1, Thromboxane-A synthase (Rattus norvegicus); assay: Tested for antihypertensive activity in spontaneously hypertensive rats at 100 mg/kg peroral dosage for 2 days; I is inactive; format: functional, organism-based; set-up: dose 100 mg/kg; how it was run: as §1

## O=c1c2ccccc2ncn1CCCCCCn1ccnc1
[1]
  Activity: Active

## O=c1c2cc(Cl)ccc2nnn1CCCCCCCCn1ccnc1
[1]
  Activity: Active

## Cc1ccc2[nH]c(=O)n(CCC(C)n3ccnc3)c(=O)c2c1 (stereo unspecified)
[1]
  Activity: Active
Thromboxane-A synthase
  IC50: 70 nM

## O=c1c2cc(Cl)ccc2nnn1CCCCCCn1ccnc1
[1]
  Activity: Active

## O=c1[nH]c2cc(Cl)ccc2c(=O)n1CCCCCCn1ccnc1
[1]
  Activity: Active
Thromboxane-A synthase
  IC50: 200 nM

## Nc1ccc(Cl)cc1C(=O)NCCCCCCn1ccnc1
[1]
  Activity: Active

## Nc1ccccc1C(=O)NCCCn1ccnc1
[2]
  Activity: inactive

## O=c1[nH]c2c(Cl)cccc2c(=O)n1CCCCCn1ccnc1
[1]
  Activity: Active
Thromboxane-A synthase
  IC50: 40 nM

## O=c1[nH]c2ccc(Cl)cc2c(=O)n1CCCCCCCCn1ccnc1
[2]
  Activity: inactive

## CC(CCNC(=O)c1cc(Cl)ccc1N)n1ccnc1 (stereo unspecified)
[1]
  Activity: Active
Thromboxane-A synthase
  IC50: 500 nM

## CC(CNC(=O)c1cc(Cl)ccc1N)Cn1ccnc1 (stereo unspecified)
[1]
  Activity: Active
Thromboxane-A synthase
  IC50: 90 nM

## Cc1ccc(N)c(C(=O)NCCC(C)n2ccnc2)c1 (stereo unspecified)
[1]
  Activity: Active
Thromboxane-A synthase
  IC50: 170 nM

## CC(CCn1c(=O)[nH]c2c(Cl)cccc2c1=O)n1ccnc1 (stereo unspecified)
[1]
  Activity: Active
Thromboxane-A synthase
  IC50: 1000 nM

## O=c1c2ccccc2ncn1CCCCCn1ccnc1
[1]
  Activity: Active

## Cc1ccc2[nH]c(=O)n(CCCCn3ccnc3)c(=O)c2c1
[1]
  Activity: Active
Thromboxane-A synthase
  IC50: 50 nM

## O=c1c2cc(Cl)ccc2ncn1CCCCCCCCn1ccnc1
[1]
  Activity: Active
Thromboxane-A synthase
  IC50: 40 nM

## O=c1[nH]c2ccc(Cl)cc2c(=O)n1CCCCn1ccnc1 [listing 1 of 3 here]
[1]
  Activity: Active

## O=c1[nH]c2c(C(F)(F)F)cccc2c(=O)n1CCCCn1ccnc1
[1]
  Activity: Active
Thromboxane-A synthase
  IC50: 50 nM

## O=c1c2cc(Cl)ccc2nnn1CCCn1ccnc1
[2]
  Activity: inactive

## CC(CCn1c(=O)[nH]c2ccc(Cl)cc2c1=O)n1ccnc1 (stereo unspecified)
[1]
  Activity: Active
Thromboxane-A synthase
  IC50: 150 nM

## Nc1ccc(Cl)cc1C(=O)NCCCCCCCCn1ccnc1
[1]
  Activity: Active

## O=c1c2ccccc2nnn1CCCCCCn1ccnc1
[1]
  Activity: Active
Thromboxane-A synthase
  IC50: 50 nM

## Nc1cc(Cl)ccc1C(=O)NCCCCn1ccnc1
[1]
  Activity: Active

## CCc1nc2ccc(Cl)cc2c(=O)n1CCCCn1ccnc1
[1]
  Activity: Active

## O=c1[nH]c2ccc(Cl)cc2c(=O)n1CCCCn1ccnc1 [listing 2 of 3 here]
Thromboxane-A synthase
  IC50: 7 nM

## O=c1c2ccccc2ncn1CCCCn1ccnc1
[1]
  Activity: Active

## O=c1c2ccc(Cl)cc2nnn1CCCCCn1ccnc1
[1]
  Activity: Active

## Cc1ccc2nnn(CCCCn3ccnc3)c(=O)c2c1
[1]
  Activity: Active
Thromboxane-A synthase
  IC50: 60 nM

## CC(Cn1ccnc1)Cn1c(=O)[nH]c2ccc(Cl)cc2c1=O (stereo unspecified) [listing 1 of 3 here]
[2]
  Activity: inactive

## O=c1c2ccc(Cl)cc2nnn1CCCCn1ccnc1
[1]
  Activity: Active

## O=c1c2cc(Br)ccc2nnn1CCCCn1ccnc1
[1]
  Activity: Active

## Cc1ccc2ncn(CCCCn3ccnc3)c(=O)c2c1
[1]
  Activity: Active
Thromboxane-A synthase
  IC50: 350 nM

## Nc1ccc(Cl)cc1C(=O)NCCCCCn1ccnc1
[1]
  Activity: Active

## CC(Cn1ccnc1)Cn1c(=O)[nH]c2c(C(F)(F)F)cccc2c1=O (stereo unspecified)
[1]
  Activity: Active
Thromboxane-A synthase
  IC50: 400 nM

## O=c1c2cc(Cl)ccc2nnn1CCCCn1ccnc1
[1]
  Activity: Active
Thromboxane-A synthase
  IC50: 240 nM

## O=c1[nH]c2ccc(Br)cc2c(=O)n1CCCCn1ccnc1
[1]
  Activity: Active
Thromboxane-A synthase
  IC50: 800 nM

## CC(CNC(=O)c1ccc(Cl)cc1N)Cn1ccnc1 (stereo unspecified)
[1]
  Activity: Active

## O=c1[nH]c2ccc(Cl)cc2c(=O)n1CCCn1ccnc1
[2]
  Activity: inactive

## Nc1ccc(Cl)cc1C(=O)NCCCCCCCn1ccnc1
[2]
  Activity: inactive

## O=c1c2ccccc2nnn1CCCCCn1ccnc1
[2]
  Activity: inactive

## O=c1[nH]c2ccccc2c(=O)n1CCCCn1ccnc1
[1]
  Activity: Active

## O=c1c2ccccc2ncn1CCCn1ccnc1
[2]
  Activity: inactive

## CC(CCn1c(=O)[nH]c2cc(Cl)ccc2c1=O)n1ccnc1 (stereo unspecified)
[2]
  Activity: inactive

## CC(Cn1ccnc1)Cn1c(=O)[nH]c2ccc(Cl)cc2c1=O (stereo unspecified) [listing 2 of 3 here]
Thromboxane-A synthase
  IC50: 8 nM

## O=c1[nH]c2ccccc2c(=O)n1CCCCCn1ccnc1
[1]
  Activity: Active
Thromboxane-A synthase
  IC50: 350 nM

## O=c1[nH]c2c(Cl)cccc2c(=O)n1CCCCn1ccnc1
[1]
  Activity: Active
Thromboxane-A synthase
  IC50: 30 nM

## O=c1c2cc(Cl)ccc2ncn1CCCCn1ccnc1
[1]
  Activity: Active
Thromboxane-A synthase
  IC50: 500 nM

## O=c1[nH]c2ccc(Cl)cc2c(=O)n1CCCCCCCn1ccnc1
[1]
  Activity: Active
Thromboxane-A synthase
  IC50: 2 nM

## CC(Cn1ccnc1)Cn1c(=O)[nH]c2ccc(Cl)cc2c1=O (stereo unspecified) [listing 3 of 3 here]
Thromboxane-A synthase
  IC50: 10 nM

## Nc1ccc(Br)cc1C(=O)NCCCCn1ccnc1
[1]
  Activity: Active

## O=c1[nH]c2ccc(Cl)cc2c(=O)n1CCCCCCn1ccnc1
[1]
  Activity: Active
Thromboxane-A synthase
  IC50: 4 nM

## Cc1ccc2nnn(CCCCCn3ccnc3)c(=O)c2c1
[1]
  Activity: Active

## O=c1c2cc(Cl)ccc2nnn1CCCCCn1ccnc1
[1]
  Activity: Active

## O=c1c2ccccc2nnn1CCCCn1ccnc1
[1]
  Activity: Active

## CC(CCn1cnc2ccc(Cl)cc2c1=O)n1ccnc1 (stereo unspecified)
[1]
  Activity: Active
Thromboxane-A synthase
  IC50: 8000 nM

## O=c1[nH]c2c(C(F)(F)F)cccc2c(=O)n1CCCCCCn1ccnc1
[1]
  Activity: Active

## Nc1c(Cl)cccc1C(=O)NCCCCCn1ccnc1
[2]
  Activity: inactive

## CC(Cn1ccnc1)Cn1c(=O)[nH]c2cc(Cl)ccc2c1=O (stereo unspecified) [listing 1 of 2 here]
Thromboxane-A synthase
  IC50: 3 nM

## CC(Cn1ccnc1)Cn1cnc2ccccc2c1=O (stereo unspecified)
[1]
  Activity: Active

## O=c1[nH]c2ccccc2c(=O)n1CCCCCCn1ccnc1
[1]
  Activity: Active
Thromboxane-A synthase
  IC50: 40 nM

## O=c1[nH]c2c(C(F)(F)F)cccc2c(=O)n1CCCCCn1ccnc1
[1]
  Activity: Active
Thromboxane-A synthase
  IC50: 10 nM

## O=c1[nH]c2cc(Cl)ccc2c(=O)n1CCCCn1ccnc1
[1]
  Activity: Active
Thromboxane-A synthase
  IC50: 9 nM

## O=c1c2cc(Cl)ccc2ncn1CCCCCCn1ccnc1
[1]
  Activity: Active

## O=c1[nH]c2ccc(Cl)cc2c(=O)n1CCCCCn1ccnc1
[1]
  Activity: Active
Thromboxane-A synthase
  IC50: 12 nM

## Nc1ccccc1C(=O)NCCCCn1ccnc1
[2]
  Activity: inactive

## O=c1[nH]c2ccc(Cl)cc2c(=O)n1CCCCn1ccnc1 [listing 3 of 3 here]
Thromboxane-A synthase
  IC50: 2 nM

## Nc1ccc(Cl)cc1C(=O)NCCCn1ccnc1
[1]
  Activity: Active

## Cc1ccc2[nH]c(=O)n(CCCCCn3ccnc3)c(=O)c2c1
[1]
  Activity: Active
Thromboxane-A synthase
  IC50: 30 nM

## O=c1[nH]c2c(Cl)cccc2c(=O)n1CCCCCCn1ccnc1
[1]
  Activity: Active

## CC(Cn1ccnc1)Cn1c(=O)[nH]c2cc(Cl)ccc2c1=O (stereo unspecified) [listing 2 of 2 here]
[1]
  Activity: Active

## Nc1cc(Cl)ccc1C(=O)NCCCCCn1ccnc1
[2]
  Activity: inactive

## Cc1nc2ccc(Cl)cc2c(=O)n1CCCCn1ccnc1
[1]
  Activity: Active

## O=c1c2ccccc2nnn1CCCn1ccnc1
[1]
  Activity: Active
Thromboxane-A synthase
  IC50: 1500 nM

## CC(CCn1c(=O)[nH]c2ccccc2c1=O)n1ccnc1 (stereo unspecified)
[1]
  Activity: Active
Thromboxane-A synthase
  IC50: 700 nM

## O=c1c2ccc(Cl)cc2ncn1CCCCn1ccnc1
[2]
  Activity: inactive

## Nc1ccc(Cl)cc1C(=O)NCCCCn1ccnc1
[2]
  Activity: inactive

## O=c1[nH]c2cc(Cl)ccc2c(=O)n1CCCCCn1ccnc1
[1]
  Activity: Active
Thromboxane-A synthase
  IC50: 820 nM

## CC(Cn1ccnc1)Cn1c(=O)[nH]c2ccccc2c1=O (stereo unspecified)
[1]
  Activity: Active
Thromboxane-A synthase
  IC50: 30 nM

## O=c1c2cc(Cl)ccc2ncn1CCCCCn1ccnc1
[2]
  Activity: inactive
